In ChEMBL document CHEMBL6134766, “Design, synthesis, and evaluation of benzhydrylpiperazine-based novel dual COX-2/5-LOX inhibitors with anti-inflammatory and anti-cancer activity” (RSC Med Chem, 2025):
The source made the active and inactive calls. No cut-off for these calls is given here.

Assays:
[1] = biological target: T1, Prostaglandin G/H synthase 1 (Ovis aries, UniProt P05979); assay: Inhibition of ovine COX-1 using arachidonic acid as substrate in presence of hemin by TMPD reagent-based colorimetry
T1 sequence (P05979 whole entry): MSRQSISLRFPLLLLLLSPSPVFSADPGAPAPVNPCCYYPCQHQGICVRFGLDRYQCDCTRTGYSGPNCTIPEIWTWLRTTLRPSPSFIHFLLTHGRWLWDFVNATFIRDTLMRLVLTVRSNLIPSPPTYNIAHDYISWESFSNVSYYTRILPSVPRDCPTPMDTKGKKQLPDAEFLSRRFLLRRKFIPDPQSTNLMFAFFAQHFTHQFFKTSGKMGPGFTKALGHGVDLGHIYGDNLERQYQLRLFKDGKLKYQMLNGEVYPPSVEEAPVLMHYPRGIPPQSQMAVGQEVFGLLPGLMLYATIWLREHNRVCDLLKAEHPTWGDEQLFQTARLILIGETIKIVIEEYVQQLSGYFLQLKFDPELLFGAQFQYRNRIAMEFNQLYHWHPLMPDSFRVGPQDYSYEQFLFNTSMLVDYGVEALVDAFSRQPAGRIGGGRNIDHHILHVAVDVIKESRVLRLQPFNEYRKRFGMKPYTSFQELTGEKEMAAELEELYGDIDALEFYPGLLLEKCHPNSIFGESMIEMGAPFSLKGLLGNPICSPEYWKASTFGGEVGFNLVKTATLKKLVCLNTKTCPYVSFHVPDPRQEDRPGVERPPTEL

[2] = test system: Rattus norvegicus; assay: Anti-inflammatory activity in carrageenan-induced paw edema Wistar rat model assessed as swelling thickness of paw at 10 mg/kg, po measured immediately by digital vernier caliper (reference value: 3.48 +/- 0.21 millimeter); format: functional
[3] = test system: Rattus norvegicus; assay: Anti-inflammatory activity in carrageenan-induced paw edema Wistar rat model assessed as swelling thickness of paw at 20 mg/kg, po measured immediately by digital vernier caliper (reference value: 3.48 +/- 0.21 millimeter); format: functional
[4] = test system: Rattus norvegicus; assay: Anti-inflammatory activity in carrageenan-induced paw edema Wistar rat model assessed as swelling thickness of paw at 5 mg/kg, po measured after 2 hrs by digital vernier caliper (reference value: 8.65 +/- 0.53 millimeter); format: functional
[5] = test system: Rattus norvegicus; assay: Anti-inflammatory activity in carrageenan-induced paw edema Wistar rat model assessed as swelling thickness of paw at 10 mg/kg, po measured after 2 hrs by digital vernier caliper (reference value: 8.65 +/- 0.53 millimeter); format: functional
[6] = test system: Rattus norvegicus; assay: Anti-inflammatory activity in carrageenan-induced paw edema Wistar rat model assessed as swelling thickness of paw at 10 mg/kg, po measured after 3 hrs by digital vernier caliper (reference value: 8.56 +/- 0.45 millimeter); format: functional
[7] = test system: Rattus norvegicus; assay: Anti-inflammatory activity in carrageenan-induced paw edema Wistar rat model assessed as swelling thickness of paw at 5 mg/kg, po measured after 4 hrs by digital vernier caliper (reference value: 8.36 +/- 0.78 millimeter); format: functional
[8] = test system: Rattus norvegicus; assay: Anti-inflammatory activity in carrageenan-induced paw edema Wistar rat model assessed as swelling thickness of paw at 10 mg/kg, po measured after 4 hrs by digital vernier caliper (reference value: 8.36 +/- 0.78 millimeter); format: functional
[9] = test system: Rattus norvegicus; assay: Anti-inflammatory activity in carrageenan-induced paw edema Wistar rat model assessed as swelling thickness of paw at 20 mg/kg, po measured after 4 hrs by digital vernier caliper (reference value: 8.36 +/- 0.78 millimeter); format: functional
[10] = test system: Rattus norvegicus; assay: Anti-inflammatory activity in carrageenan-induced paw edema Wistar rat model assessed as swelling thickness of paw at 5 mg/kg, po measured after 5 hrs by digital vernier caliper (reference value: 8.47 +/- 0.32 millimeter); format: functional
[11] = test system: Rattus norvegicus; assay: Anti-inflammatory activity in carrageenan-induced paw edema Wistar rat model assessed as swelling thickness of paw at 20 mg/kg, po measured after 5 hrs by digital vernier caliper (reference value: 8.47 +/- 0.32 millimeter); format: functional
[12] = test system: Rattus norvegicus; assay: Anti-inflammatory activity in carrageenan-induced paw edema Wistar rat model assessed as swelling thickness of paw at 5 mg/kg, po measured after 6 hrs by digital vernier caliper (reference value: 8.33 +/- 0.42 millimeter); format: functional
[13] = test system: Rattus norvegicus; assay: Anti-inflammatory activity in carrageenan-induced paw edema Wistar rat model assessed as swelling thickness of paw at 10 mg/kg, po measured after 6 hrs by digital vernier caliper (reference value: 8.33 +/- 0.42 millimeter); format: functional
[14] = test system: Rattus norvegicus; assay: Anti-inflammatory activity in arachidonic acid-induced paw edema Wistar rat model assessed as swelling thickness of paw at 10 mg/kg, po measured after 1 hr by digital vernier caliper (reference value: 6.51 +/- 0.37 millimeter); format: functional
[15] = test system: Rattus norvegicus; assay: Anti-inflammatory activity in arachidonic acid-induced paw edema Wistar rat model assessed as protection against swelling thickness of paw at 5 mg/kg, po measured after 1 hr by digital vernier caliper (reference value: 0 %); format: functional
[16] = test system: Rattus norvegicus; assay: Anti-inflammatory activity in arachidonic acid-induced paw edema Wistar rat model assessed as protection against swelling thickness of paw at 10 mg/kg, po measured after 1 hr by digital vernier caliper (reference value: 0 %); format: functional
[17] = Toxicity in fasting Wistar rat assessed as ulcer score at 10 mg/kg, po via gavage treated for 3 days consecutively by H and E staining based analysis (reference value: 0); format: organism-based; settings: in vivo, 72 h, time 3 day
Summary of the method: (§1)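 Fasted rats, n = 6/group, gavaged once daily for 3 days in 0.3% Na CMC (vehicle control 0.3% CMC); killed under anaesthesia 6 h after day-3 dose; stomachs saline-washed, mucosa examined with hand lens; ulcer score, index and % ulceration by reported scoring; some stomachs formalin-fixed, H&E stained.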

[18] = Toxicity in fasting Wistar rat assessed as ulcer index at 10 mg/kg, po via gavage treated for 3 days consecutively by H and E staining based analysis (reference value: 0); format: organism-based; settings: in vivo, 72 h, time 3 day; summary of the method: as §1
[19] = Toxicity in fasting Wistar rat assessed as ulcer index at 20 mg/kg, po via gavage treated for 3 days consecutively by H and E staining based analysis (reference value: 0); format: organism-based; settings: in vivo, 72 h, time 3 day; summary of the method: as §1
[20] = Toxicity in Wistar rat assessed as change in serum AST level at 20 mg/kg, po; format: organism-based; settings: in vivo
Summary of the method: (§2)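 Rats dosed orally in 0.3% Na CMC; retro-orbital blood clotted at room temperature, serum separated at 2000 rpm, 20 min, 4 °C; ALT, AST, creatinine and urea by commercial kits; n = 6 per group, mean ± SD; Tukey test after repeated-measures one-way ANOVA.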

[21] = Toxicity in Wistar rat assessed as change in serum creatinine level at 20 mg/kg, po; format: organism-based; settings: in vivo; summary of the method: as §2
[22] = test system: Rattus norvegicus; assay: Cardio-protective activity in ISO-treated Wistar rat assessed as decrease in serum LDH level at 20 mg/kg, po; format: functional, organism-based
Summary of the method: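 Rats (n = 6/group) given ISO 100 mg kg−1 s.c., then oral test compound in 0.3% CMC; vehicle controls. Retro-orbital blood, serum separated at 4000 rpm, 4 °C, 10 min; LDH and CK-MB by commercial kits; mean ± SD.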

[23] = test system: Rattus norvegicus; assay: Cardio-protective activity in ISO-treated Wistar rat assessed as decrease in serum cTn-I level at 20 mg/kg, po by ELISA; format: functional, organism-based
Summary of the method: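 ISO 100 mg kg−1 s.c. rat model, oral treatment after ISO, n = 6 per group; serum from retro-orbital blood (4000 rpm, 4 °C, 10 min); cTn-I by commercial kit; mean ± SD.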

| SMILES | IC50 [1] [µM] | Activity [2] [mm] | Activity [3] [mm] | Activity [4] [mm] | Activity [5] [mm] | Activity [6] [mm] | Activity [7] [mm] | Activity [8] [mm] | Activity [9] [mm] | Activity [10] [mm] | Activity [11] [mm] | Activity [12] [mm] | Activity [13] [mm] | Activity [14] [mm] | Activity [15] [%] | Activity [16] [%] | Activity [17] | UI [18] | UI [19] | Activity [20] | further results |
| --- | --- | --- | --- | --- | --- | --- | --- | --- | --- | --- | --- | --- | --- | --- | --- | --- | --- | --- | --- | --- | --- |
| Clc1ccc(-c2nnc(CN3CCN(C(c4ccccc4)c4ccc(Cl)cc4)CC3)o2)cc1 (stereo unspecified) | 34.1 | 3.21 | 3.43 | 5.63 | 3.96 | 3.47 | 4.18 | 3.32 | 3.22 | 3.98 | 3.24 | 4.14 | 3.37 | 2.01 | 56.12 | 69.22 | 0.02 | 2.083 | 1.875 | Non-toxic | Activity [21]: Non-toxic; Activity [22]: Active; Activity [23]: Active |
| O=[N+]([O-])c1ccc(-c2nnc(CN3CCN(C(c4ccccc4)c4ccc(Cl)cc4)CC3)o2)cc1 (stereo unspecified) | 41.1 | 3.44 | 3.65 | 5.25 | 4.55 | 4.41 | 4.57 | 3.88 | 4.32 | 4.22 | 3.96 | 4.14 | 3.89 | 2.3 | 55.22 | 62.33 | 0.031 | 3.125 | 9.37 | Non-toxic | Activity [21]: Non-toxic; Activity [22]: Active; Activity [23]: Active |
